# ChEMBL document CHEMBL1143881, “Sulfonamidolactam inhibitors of coagulation factor Xa” (Bioorg Med Chem Lett, 2008)
# Legend:
# Coagulation factor X = Coagulation factor X (Homo sapiens, UniProt P00742); test: Inhibition of human factor 10a
# Summary of the method: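 Inhibition constant (Ki) measured against purified human factor Xa; each value is the average of two independent experiments (n = 2).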
# Plasma = test: Anticoagulant efficacy in human citreated plasma assessed as concentration required to double prothrombin time; assay type: functional
# [1] = Selectivity for human factor 10a over thrombin
# [2] = Selectivity for human factor 10a over trypsin
# [3] = Apparent permeability across human Caco-2 cells; assay type: ADME, cell-based
# [4] = Selectivity for human factor 10a over factor 7a
# [5] = Clearance in dog; assay type: ADME, organism-based, Canis lupus familiaris; details: in vivo
# [6] = Half life in dog; assay type: ADME, organism-based, Canis lupus familiaris; details: in vivo
# [7] = Oral bioavailability in dog; assay type: ADME, organism-based, Canis lupus familiaris; details: in vivo
# Chain of Coagulation factor X (P00742 41-179 limits assumed): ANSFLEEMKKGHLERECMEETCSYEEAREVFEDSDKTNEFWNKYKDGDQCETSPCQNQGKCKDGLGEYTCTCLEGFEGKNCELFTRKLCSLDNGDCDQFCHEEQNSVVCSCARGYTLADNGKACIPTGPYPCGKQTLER
# Chain of Coagulation factor X (P00742 235-488 limits assumed): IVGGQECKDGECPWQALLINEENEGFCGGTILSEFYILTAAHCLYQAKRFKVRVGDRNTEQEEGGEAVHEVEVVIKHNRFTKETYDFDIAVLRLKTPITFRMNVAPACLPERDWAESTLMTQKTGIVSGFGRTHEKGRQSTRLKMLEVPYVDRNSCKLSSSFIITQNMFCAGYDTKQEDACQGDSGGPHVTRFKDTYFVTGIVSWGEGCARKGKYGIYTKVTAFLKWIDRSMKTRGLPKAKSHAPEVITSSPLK
Ki (Coagulation factor X) [nM],Selectivity ratio [1],Selectivity ratio [2],Papp [3] [×10⁻⁶ cm/s],Selectivity ratio [4],clearance [5] [mL/min/kg],half-life [6] [h],bioavailability [7] [%],Structure (SMILES),PT (Plasma) [µM]
1.7,> 1000,> 1000,,,,,,CN(C)CCN(C)C(=O)CN(C1CCCN(c2ccc(N3CCCCC3=O)cc2F)C1=O)S(=O)(=O)c1ccc2cc(Cl)ccc2c1 (configuration not stated),12
0.1,> 1000,> 1000,,,,,,NC(=O)CN(C1CCCN(c2ccc(-n3ccccc3=O)cc2)C1=O)S(=O)(=O)c1cc2ccc(Cl)nc2s1 (configuration not stated),4.8
53,> 1000,> 1000,,,,,,COc1ccc(S(=O)(=O)NC2CCCN(c3ccc(-c4ccccc4S(C)(=O)=O)cc3F)C2=O)cc1 (configuration not stated),
0.35,> 1000,> 1000,,,,,,COC(=O)C[N+](C)(C)Cc1nccn1-c1ccc(N2CCCC(NS(=O)(=O)c3ccc4cc(Cl)ccc4c3)C2=O)c(F)c1 (configuration not stated),13
0.13,> 1000,> 1000,,,,,,O=C(O)CN(C1CCCN(c2ccc(-n3ccccc3=O)cc2)C1=O)S(=O)(=O)c1cc2ccc(Cl)nc2s1 (configuration not stated),16
5.3,> 1000,> 1000,,,,,,CS(=O)(=O)c1ccccc1-c1ccc(N2CCCC(NS(=O)(=O)c3ccc(Cl)s3)C2=O)c(F)c1 (configuration not stated),
730,> 1000,> 1000,,,,,,CS(=O)(=O)c1ccccc1-c1ccc(N2CCCC(NS(=O)(=O)c3cc(Cl)cc(Cl)c3)C2=O)c(F)c1 (configuration not stated),
2.4,> 1000,> 1000,,,,,,CN(C)Cc1nccn1-c1ccc(N2CCCC(NS(=O)(=O)c3ccc4cc(Cl)ccc4c3)C2=O)c(F)c1 (configuration not stated),13
2.2,> 1000,> 1000,,,,,,CS(=O)(=O)c1ccccc1-c1ccc(N2CCCC(NS(=O)(=O)c3cccc4cc(Cl)ccc34)C2=O)c(F)c1 (configuration not stated),102
78,> 1000,> 1000,,,,,,CCc1ccc(S(=O)(=O)NC2CCCN(c3ccc(-c4ccccc4S(C)(=O)=O)cc3F)C2=O)cc1 (configuration not stated),
0.043,> 1000,> 1000,3.5,,,,,COC(=O)CN(C1CCCN(c2ccc(-n3ccccc3=O)cc2)C1=O)S(=O)(=O)c1cc2ccc(Cl)nc2s1 (configuration not stated),4.4
2.3,> 1000,> 1000,,,,,,CS(=O)(=O)c1ccccc1-c1ccc(N2CCCC(N(CCCO)S(=O)(=O)c3ccc4cc(Cl)ccc4c3)C2=O)c(F)c1 (configuration not stated),208
370,> 1000,> 1000,,,,,,CS(=O)(=O)c1ccccc1-c1ccc(N2CCCC(NS(=O)(=O)c3ccccc3)C2=O)c(F)c1 (configuration not stated),
0.037,> 1000,> 1000,0.1,,,,,CNC(=O)CN(C1CCCN(c2ccc(-n3ccccc3=O)cc2F)C1=O)S(=O)(=O)c1cc2ccc(Cl)nc2s1 (configuration not stated),4.2
270,> 1000,> 1000,,,,,,CS(=O)(=O)c1ccccc1-c1ccc(N2CCCC(NS(=O)(=O)c3ccc(F)c(F)c3)C2=O)c(F)c1 (configuration not stated),
200,> 1000,> 1000,,> 1000,,,,COc1ccc(OC2CCCN(c3ccc(-c4ccccc4S(C)(=O)=O)cc3F)C2=O)cc1 (configuration not stated),
2600,> 1000,> 1000,,,,,,CS(=O)(=O)c1ccccc1-c1ccc(N2CCCC(NS(=O)(=O)c3cccnc3)C2=O)c(F)c1 (configuration not stated),
0.05,> 1000,> 1000,2,,,,,O=C1C(NS(=O)(=O)c2cc3ccc(Cl)nc3s2)CCCN1c1ccc(-n2ccccc2=O)cc1 (configuration not stated),15
0.02,> 1000,> 1000,,,,,,CN(C)CCN(C)C(=O)CN(C1CCCN(c2ccc(-n3ccccc3=O)cc2F)C1=O)S(=O)(=O)c1ccc2cc(Cl)ccc2c1 (configuration not stated),3.3
0.11,> 1000,> 1000,,,,,,O=C1C(NS(=O)(=O)c2ccc3cc(Cl)ccc3c2)CCCN1c1ccc(-n2ccccc2=O)cc1F (configuration not stated),35
560,> 1000,> 1000,,,,,,COc1ccc(C(=O)NC2CCCN(c3ccc(-c4ccccc4S(C)(=O)=O)cc3F)C2=O)cc1 (configuration not stated),
19,> 1000,> 1000,,,,,,CS(=O)(=O)c1ccccc1-c1ccc(N2CCCC(NS(=O)(=O)c3ccc4onc(N)c4c3)C2=O)c(F)c1 (configuration not stated),
10,> 1000,> 1000,,,,,,O=C1CCCCN1c1ccc(N2CCCC(NS(=O)(=O)c3ccc4cc(Cl)ccc4c3)C2=O)c(F)c1 (configuration not stated),

Ki (Coagulation factor X) [nM],Selectivity ratio [1],Selectivity ratio [2],Papp [3] [×10⁻⁶ cm/s],Selectivity ratio [4],clearance [5] [mL/min/kg],half-life [6] [h],bioavailability [7] [%],Structure (SMILES),PT (Plasma) [µM]
260,> 1000,> 1000,,,,,,CS(=O)(=O)c1ccccc1-c1ccc(N2CCCC(NS(=O)(=O)c3ccc(N)nc3)C2=O)c(F)c1 (configuration not stated),
0.21,> 1000,> 1000,,,,,,COC(=O)CN(C1CCCN(c2ccc(-n3ccnc3C[N+](C)(C)CC(=O)OC)cc2F)C1=O)S(=O)(=O)c1ccc2cc(Cl)ccc2c1 (configuration not stated),12
26,> 1000,> 1000,,,,,,CS(=O)(=O)c1ccccc1-c1ccc(N2CCCC(NS(=O)(=O)c3ccc(-c4ccon4)s3)C2=O)c(F)c1 (configuration not stated),
0.013,> 1000,> 1000,,,,,,CN(C)CCN(C)C(=O)CN(C1CCCN(c2ccc(-n3ccccc3=O)cc2F)C1=O)S(=O)(=O)c1cc2ccc(Cl)nc2s1 (configuration not stated),2.1
450,> 1000,> 1000,,,,,,COc1ccc(NC2CCCN(c3ccc(-c4ccccc4S(C)(=O)=O)cc3F)C2=O)cc1 (configuration not stated),
23,> 1000,> 1000,,,,,,CS(=O)(=O)c1ccccc1-c1ccc(N2CCCC(NS(=O)(=O)c3ccc(Cl)cc3)C2=O)c(F)c1 (configuration not stated),
650,> 1000,> 1000,,,,,,CS(=O)(=O)c1ccccc1-c1ccc(N2CCCC(NS(=O)(=O)c3cc(Cl)ccc3Cl)C2=O)c(F)c1 (configuration not stated),
28,> 1000,> 1000,,,,,,O=C1C(NS(=O)(=O)c2ccc3cc(Cl)ccc3c2)CCCN1c1ccc(-c2ccncc2)cc1F (configuration not stated),
16,> 1000,> 1000,,,,,,O=C1C(NS(=O)(=O)c2ccc3cc(Cl)ccc3c2)CCCN1c1ccc(N2CCCCC2)cc1F (configuration not stated),
19,> 1000,> 1000,,,,,,CS(=O)(=O)c1ccccc1-c1ccc(N2CCCC(NS(=O)(=O)c3ccc4cn[nH]c4c3)C2=O)c(F)c1 (configuration not stated),
3200,> 1000,> 1000,,,,,,CS(=O)(=O)c1ccccc1-c1ccc(N2CCCC(NS(=O)(=O)Cc3ccccc3)C2=O)c(F)c1 (configuration not stated),
420,> 1000,> 1000,,,,,,CS(=O)(=O)c1ccccc1-c1ccc(N2CCCC(NS(=O)(=O)c3ccc(C#N)cc3)C2=O)c(F)c1 (configuration not stated),
44.5,> 1000,> 1000,,,,,,CS(=O)(=O)c1ccccc1-c1ccc(N2CCCC(NS(=O)(=O)c3ccc(F)cc3)C2=O)c(F)c1 (configuration not stated),
0.016,> 1000,> 1000,,,19.8,6.45,4,CN(C)CCN(C)C(=O)CN([C@H]1CCCN(c2ccc(-n3ccccc3=O)cc2F)C1=O)S(=O)(=O)c1ccc2cc(Cl)ccc2c1,1.7
380,> 1000,> 1000,,,,,,CS(=O)(=O)c1ccccc1-c1ccc(N2CCCC(NS(=O)(=O)c3cccc(Cl)c3)C2=O)c(F)c1 (configuration not stated),
61,> 1000,> 1000,,,,,,CS(=O)(=O)c1ccccc1-c1ccc(N2CCCC(NS(=O)(=O)c3ccc(Cl)c(Cl)c3)C2=O)c(F)c1 (configuration not stated),
28,> 1000,> 1000,,,,,,CS(=O)(=O)c1ccccc1-c1ccc(N2CCCC(NS(=O)(=O)c3cnc4ccccc4c3)C2=O)c(F)c1 (configuration not stated),
160,> 1000,> 1000,,,,,,Cc1c(S(=O)(=O)NC2CCCN(c3ccc(-c4ccccc4S(C)(=O)=O)cc3F)C2=O)sc2ccc(Cl)cc12 (configuration not stated),
18,> 1000,> 1000,,,,,,CS(=O)(=O)c1ccccc1-c1ccc(N2CCCC(NS(=O)(=O)c3cccc4ccc(Cl)cc34)C2=O)c(F)c1 (configuration not stated),
0.88,> 1000,> 1000,,,,,,COC(=O)CN(C1CCCN(c2ccc(-c3ccccc3S(C)(=O)=O)cc2F)C1=O)S(=O)(=O)c1ccc2cc(Cl)ccc2c1 (configuration not stated),89
73,> 1000,> 1000,,,,,,CS(=O)(=O)c1ccccc1-c1ccc(N2CCCC(NS(=O)(=O)c3ccc4ncccc4c3)C2=O)c(F)c1 (configuration not stated),
1,> 1000,> 1000,,,,,,CS(=O)(=O)c1ccccc1-c1ccc(N2CCCC(N(CC(=O)O)S(=O)(=O)c3ccc4cc(Cl)ccc4c3)C2=O)c(F)c1 (configuration not stated),250
100,> 1000,> 1000,,,,,,COc1cccc(S(=O)(=O)NC2CCCN(c3ccc(-c4ccccc4S(C)(=O)=O)cc3F)C2=O)c1 (configuration not stated),
